Experimental findings from ChEMBL document CHEMBL3259768, “Structure-activity relationships for vitamin D3-based aromatic a-ring analogues as hedgehog pathway inhibitors” (J Med Chem, 2014) are described below.

Common to all, as to type: cell-based
Experiment [1] can be described thus: Inhibition of hedgehog signaling pathway-mediated GLI1 mRNA expression in mouse C3H10T1/2 cells after 24 hrs by RT-PCR analysis in presence of (1R,3aR,4S,7aR)-7a-methyl-1-((R)-6-methylheptan-2-yl)octahydro-1H-inden-4-yl 3-hydroxybenzoate. To be noted: C3H 10T1/2.
Experiment [2] is described as follows: Inhibition of hedgehog signaling pathway-mediated GLI1 mRNA expression in mouse C3H10T1/2 cells assessed as residual activity at 0.5 uM after 24 hrs by RT-PCR analysis relative to 20alpha-hydroxycholesterol/22(S)-hydroxycholesterol. To be noted: C3H 10T1/2. The procedure, abridged:
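C3H10T1/2 cells co-treated with analogue and the oxysterol Hh activators 20α-hydroxycholesterol plus 22(S)-hydroxycholesterol (5 μM each) for 24 h. Gli1 mRNA measured by qPCR as % of OHC-only control (100%). Analogue at 5 μM, or at 0.5 μM where stated.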

Experiment [3] can be described thus: Inhibition of hedgehog signaling pathway-mediated PTCH mRNA expression in mouse ASZ001 cells up to 10 uM after 24 hrs by RT-PCR analysis.

The source made the active and inactive calls. The rule behind the calls is not given here.

On to `CS(=O)(=O)c1ccc(C(=O)Nc2ccc(Cl)c(-c3ccccn3)c2)c(Cl)c1`, for which the inhibition entry in experiment [1] was “Active”. Further, the Activity in experiment [2] was 4.8%. Further, the inhibition entry in experiment [3] was “inactive”.
